Results from ChEMBL document CHEMBL4342502, “Synthesis and Antichlamydial Activity of Molecules Based on Dysregulators of Cylindrical Proteases” (J Med Chem, 2020).
The source made the active and inactive calls. No cut-off for these calls is given here.

Legend:
[1] = test system: Chlamydia trachomatis; assay: Anti-chlamydial activity against Chlamydia trachomatis Serovar LGV-L2 infected in Hep2 cells assessed as reduction in chlamydial inclusion growth by measuring appearance of small and irregular inclusions at 3 ug/ml treated at 8 hrs post-infection and 24 hrs later re-infecting fresh Hep2 cells monolayer with infected cells and measured at 24 hrs post re-infection by immunofluorescence staining based microscopy analysis; assay type: functional, organism-based
Outline: (§1)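 HEp-2 cells in DMEM with 10% FBS, infected with C. trachomatis L2 at MOI 1. Compounds added 8 hpi in triplicate; DMSO stocks at 50 mg/mL. At 24 hpi lysates collected in sucrose storage medium, frozen at −80 °C, and used to infect fresh HEp-2 monolayers in 10-fold dilutions. After 24 h, stained with goat anti-MOMP and Alexa488 secondary. Inclusions counted in 15 fields at 20x; IFU = mean count per field corrected for dilution.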

[2] = test system: Chlamydia trachomatis; assay: Anti-chlamydial activity against Chlamydia trachomatis Serovar LGV-L2 infected in Hep2 cells assessed as reduction in chlamydial inclusion growth by measuring appearance of small and irregular inclusions at 128 ug/ml treated at 8 hrs post-infection and 24 hrs later re-infecting fresh Hep2 cells monolayer with infected cells and measured at 24 hrs post re-infection by immunofluorescence staining based microscopy analysis; assay type: functional, organism-based; outline: as §1
[3] = test system: Chlamydia trachomatis; assay: Anti-Chlamydial activity against Chlamydia trachomatis Serovar LGV-L2 infected in Hep2 cells assessed as reduction in size and number of chlamydial inclusion at 1 ug/ml treated at 8 hrs post-infection and 24 hrs later re-infecting fresh Hep2 cells monolayer with infected cells and measured at 24 hrs post re-infection by immunofluorescence staining based microscopy analysis; assay type: functional, organism-based; outline: as §1
[4] = test system: Chlamydia trachomatis; assay: Anti-Chlamydial activity against Chlamydia trachomatis Serovar LGV-L2 infected in Hep2 cells assessed as reduction in size and number of chlamydial inclusion at 4 ug/ml treated at 8 hrs post-infection and 24 hrs later re-infecting fresh Hep2 cells monolayer with infected cells and measured at 24 hrs post re-infection by immunofluorescence staining based microscopy analysis; assay type: functional, organism-based; outline: as §1
[5] = test system: Haemophilus influenzae; assay: Antimicrobial activity against Haemophilus influenzae H2192 assessed as bacterial growth inhibition measured after 18 to 20 hrs; assay type: functional
[6] = test system: Chlamydia trachomatis; assay: Anti-chlamydial activity against Chlamydia trachomatis Serovar LGV-L2 infected in Hep2 cells assessed as reduction in chlamydial infectivity by measuring decrease in inclusion forming units at 50 ug/ml treated at 8 hrs post-infection and 24 hrs later re-infecting fresh Hep2 cells monolayer with infected cells and measured at 24 hrs post re-infection by immunofluorescence staining based microscopy analysis; assay type: functional, organism-based; outline: as §1
[7] = test system: Chlamydia trachomatis; assay: Anti-Chlamydial activity against Chlamydia trachomatis Serovar LGV-L2 infected in Hep2 cells assessed as reduction in size and number of chlamydial inclusion at 50 ug/ml treated at 8 hrs post-infection and 24 hrs later re-infecting fresh Hep2 cells monolayer with infected cells and measured at 24 hrs post re-infection by immunofluorescence staining based microscopy analysis; assay type: functional, organism-based; outline: as §1
[8] = test system: Neisseria meningitidis; assay: Antimicrobial activity against Neisseria meningitidis MC58 assessed as bacterial growth inhibition measured after 18 to 20 hrs; assay type: functional
[9] = Toxicity in Drosophila melanogaster assessed as survival rate at 0.25 to 1 mM; conditions: 1000 µM
Outline: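 Drosophila SMART assay using third-instar larvae (72 ± 4 h) from ST and HB crosses. Larvae exposed in hydrated instant mashed-potato medium at 0.25, 0.5 and 1.0 mM final. Vehicle control: water with 1% Tween-80 and 3% ethanol. Survival of treated groups compared statistically with the vehicle control.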

[10] = test system: HeLa 229; assay: Cytotoxicity against human HeLa 229 cells assessed as cell viability at 50 ug/ml after 24 hrs by CCK-8 assay relative to control; assay type: cell-based; conditions: hela 229, 24 h
Outline: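 HeLa 229 cells kept in DMEM with 10% FBS and 1% penicillin/streptomycin at 37 °C, 5% CO2. Seeded at 5000 cells/well and dosed next day at 50 μg/mL in triplicate for 24 h, against DMSO-matched controls. CCK-8 reagent added for 2 h, then corrected absorbance read at 450 nm.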

[11] = test system: Chlamydia trachomatis; assay: Anti-chlamydial activity against Chlamydia trachomatis Serovar LGV-L2 infected in Hep2 cells assessed as inhibition of chlamydial inclusion at 50 ug/ml treated at 8 hrs post infection and measured at 24 hrs post-infection by immunofluorescence assay; assay type: functional, organism-based
Outline: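 HEp-2 cells infected with C. trachomatis serovar L2. Compounds at 50 μg/mL added 8 hpi; inclusion number and size assessed by immunofluorescence at 24 hpi against untreated cells. Cell morphology and viability checked by phase-contrast microscopy.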

[12] = test system: Pseudomonas aeruginosa; assay: Antibacterial activity against Pseudomonas aeruginosa ATCC 27853 assessed as bacterial growth inhibition at 32 ug/ml measured after 16 hrs by broth microdilution method; assay type: functional, organism-based
[13] = test system: Escherichia coli; assay: Antibacterial activity against Escherichia coli K12 assessed as bacterial growth inhibition at 32 ug/ml measured after 16 hrs by broth microdilution method; assay type: functional, organism-based; conditions: K-12
Outline: (§2)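 Broth microdilution in Mueller Hinton broth, triplicate. Direct colony suspension at 1.5 x 10^8 CFU/mL diluted to ~10^5 CFU/mL. Serial dilutions made from DMSO stocks at 1 mg/mL; vancomycin positive control, blank medium negative control. Incubated 16 h at optimum temperature. MIC is the lowest concentration without visible growth at 600 nm; mean of triplicate determinations.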

[14] = test system: Klebsiella pneumoniae; assay: Antibacterial activity against Klebsiella pneumoniae ATCC 700603 assessed as bacterial growth inhibition at 32 ug/ml measured after 16 hrs by broth microdilution method; assay type: functional, organism-based
[15] = test system: Escherichia coli; assay: Antibacterial activity against Escherichia coli ATCC 25922 assessed as bacterial growth inhibition at 32 ug/ml measured after 16 hrs by broth microdilution method; assay type: functional, organism-based
[16] = test system: Staphylococcus aureus; assay: Antibacterial activity against methicillin-resistant Staphylococcus aureus ATCC 43300 assessed as bacterial growth inhibition at 32 ug/ml measured after 16 hrs by broth microdilution method; assay type: functional, organism-based
[17] = test system: Staphylococcus aureus; assay: Antibacterial activity against Staphylococcus aureus JE2 assessed as bacterial growth inhibition at 32 ug/ml measured after 16 hrs by broth microdilution method; assay type: functional, organism-based; outline: as §2
[18] = test system: Cryptococcus neoformans; assay: Antifungal activity against Cryptococcus neoformans var. grubii H99 ATCC […] as fungal growth inhibition at 32 ug/ml measured after 16 hrs by broth microdilution method; assay type: functional, organism-based; conditions: var. grubii H99 ATCC 208821
[19] = test system: Candida albicans; assay: Antifungal activity against Candida albicans ATCC 90028 assessed as fungal growth inhibition at 32 ug/ml measured after 16 hrs by broth microdilution method; assay type: functional, organism-based
[20] = Mutagenicity in Drosophila melanogaster somatic cells assessed as frequency of clone formation in HB crosses at 0.25 to 1 mM by SMART assay; assay type: ADME; conditions: 1000 µM
Outline: (§3)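 Drosophila SMART wing-spot assay, ST and HB crosses. Third-instar larvae (72 ± 4 h) placed on hydrated instant mashed potato medium containing compound at 0.25, 0.5 or 1.0 mM final. Negative control: water with 1% Tween-80 and 3% ethanol. Statistics by Frei and Würgler two-sided U test, P≤0.05.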

[21] = Mutagenicity in Drosophila melanogaster somatic cells assessed as frequency of clone formation in ST crosses at 0.25 to 1 mM by SMART assay; assay type: ADME; conditions: 1000 µM; outline: as §3
[22] = test system: Acinetobacter baumannii; assay: Antibacterial activity against Acinetobacter baumannii ATCC 19606 assessed as bacterial growth inhibition at 32 ug/ml measured after 16 hrs by broth microdilution method; assay type: functional, organism-based; conditions: ATCC 19606 = CIP 70.34 = JCM 6841
[23] = test system: HEp-2; assay: Toxicity in human Hep2 cells infected with Chlamydia trachomatis Serovar LGV-L2 assessed as cell morphology at 50 ug/ml treated at 8 hrs post-infection and measured at 24 hrs post-infection by phase contrast microscopy; assay type: cell-based
Outline: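 HEp-2 cells grown in DMEM with 2% L-glutamine and 10% FBS at 37 °C, infected with C. trachomatis serovar L2. Compound at 50 μg/mL added 8 h post-infection, then incubated 16 h more (24 h total). Cell morphology and viability checked by phase-contrast microscopy alongside untreated infected cells.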

[24] = Half life in human liver microsomes at 1 ug/ml measured up to 60 mins by LC-MS/MS analysis; assay type: ADME, Microsome; conditions: microsomes, 1 h
Outline: (§4)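 Human liver microsomes (1.0 mg/mL protein) in 100 mM phosphate pH 7.4 with 10 mM MgCl2 and 2 mM NADPH, preincubated 10 min at 37 °C. Reaction started with compound at 1 μg/mL. Sampled at 0, 5, 15, 20, 30, 45 and 60 min and quenched in methanol with internal standard. Controls: no NADPH (negative), testosterone (positive). Analysed by LC-MS/MS, triplicate.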

[25] = Hepatic intrinsic clearance in human liver microsomes at 1 ug/ml measured per kg body weight up to 60 mins by LC-MS/MS analysis; assay type: ADME, Microsome; conditions: 1 h
[26] = test system: HaCaT; assay: Cytotoxicity against immortal human HaCaT cells assessed as reduction in cell viability at 50 ug/ml after 24 hrs by CCK-8 assay; assay type: cell-based
Outline: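 HeLa 229 and HaCaT cells in DMEM with 10% FBS and 1% penicillin/streptomycin, 37 °C, 5% CO2, seeded at 5000 cells/well. Next day treated with 50 μg/mL in triplicate, with matching DMSO controls. After 24 h, CCK-8 added for 2 h; corrected absorbance read at 450 nm.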

[27] = Stability of compound in mouse pre-heated plasma at 50 uM incubated up to 120 mins by HPLC-ESI/MS analysis; assay type: ADME, cell-free; conditions: 2 h
Outline: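 Compounds from 2.5 mM DMSO stocks incubated at 50 μM final in mouse plasma diluted to 80% with PBS, preheated, 37 °C, shaking. Sampled at 0, 15, 30, 60, 90 and 120 min and quenched with cold acetonitrile. Centrifuged; supernatant analysed by HPLC-ESI-MS. Peak area reported relative to time zero. Enalapril positive control; triplicate.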

[28] = Drug metabolism in human liver microsomes assessed as amount of drug modified at 1 ug/ml […] in presence of NADPH by LC-MS/MS analysis; assay type: ADME, Microsome; conditions: read-out: Drug metabolism
[29] = Stability of the compound in simulated gastric fluid at 50 uM and pH 1.2 at 37 degree C measured up to 120 mins by HPLC-ESI/MS analysis; conditions: simulated gi fluid, pH 1.2, 2 h
[30] = Stability of compound in human liver microsomes at 1 ug/ml measured up to 60 mins in absence of NADPH by LC-MS/MS analysis; assay type: ADME, Microsome; conditions: 1 h; outline: as §4
[31] = Intrinsic clearance in human liver microsomes at 1 ug/ml measured per mg protein up to 60 mins by LC-MS/MS analysis; assay type: ADME, Microsome; conditions: microsomes, 1 h; outline: as §4

CC1(C)S[C@@H]2[C@H](NC(=O)Cc3ccccc3)C(=O)N2[C@H]1C(=O)O
inhibition [1]: Active

CN[C@@H]1[C@H](O)[C@H](NC)[C@H]2O[C@@]3(O)C(=O)C[C@@H](C)O[C@H]3O[C@@H]2[C@H]1O
inhibition [2]: Active

C[C@H]1c2cccc(O)c2C(=O)C2=C(O)[C@]3(O)C(=O)C(C(N)=O)=C(O)[C@@H](N(C)C)[C@@H]3[C@@H](O)[C@@H]21
inhibition [3]: Active

CC[C@H]1OC(=O)[C@H](C)[C@@H](O[C@H]2C[C@@](C)(OC)[C@@H](O)[C@H](C)O2)[C@H](C)[C@@H](O[C@@H]2O[C@H](C)C[C@H](N(C)C)[C@H]2O)[C@](C)(O)C[C@@H](C)CN(C)[C@H](C)[C@@H](O)[C@]1(C)O
inhibition [4]: Active

CC(C)(C(=O)NCCCc1ccccc1)S(=O)(=O)c1ccc(C(F)(F)F)cn1
Activity [5]: 8 µg/mL | inhibition [6]: Active | inhibition [7]: Active | Activity [8]: 16 µg/mL

CC(C)(C(=O)NCCSc1ccc(Cl)cc1)S(=O)(=O)c1ccc(C(F)(F)F)cn1
Activity [9]: Non-Toxic | Activity [10]: < 65% | inhibition [11]: inactive | inhibition [12]: inactive | inhibition [13]: inactive | inhibition [14]: inactive | inhibition [15]: inactive | inhibition [16]: inactive | inhibition [17]: inactive | inhibition [18]: inactive | inhibition [19]: inactive | Activity [20]: Non-Toxic | Activity [21]: Non-Toxic | inhibition [22]: inactive

CC(C)(Sc1ccc(C(F)(F)F)cn1)C(=O)NCCCc1ccccc1
Activity [23]: Toxic

CC(C)(C(=O)NCCOc1ccccc1)S(=O)(=O)c1ccc(C(F)(F)F)cc1
t1/2 [24]: 2.98 min | Activity [9]: Non-Toxic | Activity [10]: < 65% | inhibition [11]: Active | CLH [25]: 1840 mL/min/kg | inhibition [12]: inactive | Activity [26]: Non-Toxic | Stability [27]: Stable | inhibition [13]: inactive | inhibition [14]: inactive | inhibition [6]: Active | inhibition [15]: inactive | inhibition [16]: inactive | inhibition [17]: inactive | inhibition [18]: inactive | inhibition [19]: inactive | Activity [20]: Non-Toxic | metabolised at 10 min, 1 ug/ml [28]: 90% | Stability [29]: Stable | Stability [30]: Stable | Activity [21]: Non-Toxic | microsomal intrinsic clearance [31]: 233.77 µL/min | inhibition [22]: inactive
